Assay results from ChEMBL document CHEMBL1144326, “Exploring the active site of phenylethanolamine N-methyltransferase with 3-hydroxyethyl- and 3-hydroxypropyl-7-substituted-1,2,3,4-tetrahydroisoquinolines” (Bioorg Med Chem Lett, 2005).

target: T1, Alpha-2A adrenergic receptor (Homo sapiens, UniProt P08913); experiment: Binding affinity against human alpha 2A adrenergic receptor in CHO cells using [3H]RX-821002 as radioligand; type: cell-based
T1 sequence (P08913 whole entry): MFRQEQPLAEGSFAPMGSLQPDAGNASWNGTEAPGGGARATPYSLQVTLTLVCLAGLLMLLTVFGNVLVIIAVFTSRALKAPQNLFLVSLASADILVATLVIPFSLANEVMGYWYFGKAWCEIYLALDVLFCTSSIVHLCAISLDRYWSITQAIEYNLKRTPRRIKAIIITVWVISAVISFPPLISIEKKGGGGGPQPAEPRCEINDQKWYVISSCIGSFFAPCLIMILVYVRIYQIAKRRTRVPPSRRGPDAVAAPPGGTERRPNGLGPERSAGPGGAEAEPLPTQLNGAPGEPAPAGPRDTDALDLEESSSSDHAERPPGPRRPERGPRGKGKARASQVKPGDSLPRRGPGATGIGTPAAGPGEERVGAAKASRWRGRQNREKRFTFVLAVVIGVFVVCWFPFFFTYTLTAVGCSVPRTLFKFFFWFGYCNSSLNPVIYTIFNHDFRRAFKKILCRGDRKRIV
Procedure, shortened: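 Membranes from CHO cells stably transfected with human α2A-adrenoceptor; [³H]RX821002 at 0.2 nM as radioligand; nonspecific binding defined with (−)-norepinephrine; displacement of radioligand measured.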

| pKi | SMILES |
| --- | --- |
| 3.6 | O=[N+]([O-])c1ccc2c(c1)CNC(C(F)F)C2 (centres undefined) |
| 4.35 | FC(F)(F)C1Cc2ccc(Br)cc2CN1 (centres undefined) |
| 3.4 | O=[N+]([O-])c1ccc2c(c1)CNC(C(F)(F)F)C2 (centres undefined) |
| 3.9 | O=[N+]([O-])c1ccc2c(c1)CNC(CO)C2 (centres undefined) |
| 3.2 | O=[N+]([O-])c1ccc2c(c1)CNC(CF)C2 (centres undefined) |

| SMILES | pKi |
| --- | --- |
| NS(=O)(=O)c1ccc2c(c1)CNCC2 | 3.4 |
| O=[N+]([O-])c1ccc2c(c1)CNCC2 | 3.2 |
| CC1Cc2ccc([N+](=O)[O-])cc2CN1 (centres undefined) | 4.84 |
| Clc1ccc2c(c1Cl)CNCC2 | 6.52 |

target: T2, Adrenergic receptor alpha-2 (Rattus norvegicus, UniProt P22086+P19328+P22909); experiment: Binding affinity against alpha 2 adrenergic receptor in rat cortex using [3H]clonidine as radioligand; type: tissue-based
T2 sequence (P22086 whole entry): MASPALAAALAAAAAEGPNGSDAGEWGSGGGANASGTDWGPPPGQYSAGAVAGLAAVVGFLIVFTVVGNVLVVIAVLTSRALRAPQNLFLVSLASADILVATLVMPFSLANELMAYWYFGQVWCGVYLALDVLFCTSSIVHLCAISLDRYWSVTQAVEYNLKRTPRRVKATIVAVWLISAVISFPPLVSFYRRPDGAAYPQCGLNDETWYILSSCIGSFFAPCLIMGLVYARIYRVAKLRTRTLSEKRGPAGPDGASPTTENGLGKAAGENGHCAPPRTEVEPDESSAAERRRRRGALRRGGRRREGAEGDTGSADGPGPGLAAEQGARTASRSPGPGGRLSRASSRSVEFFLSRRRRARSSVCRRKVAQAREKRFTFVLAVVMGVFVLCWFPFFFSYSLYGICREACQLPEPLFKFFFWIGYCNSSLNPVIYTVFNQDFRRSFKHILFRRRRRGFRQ
T2 sequence (P19328 whole entry): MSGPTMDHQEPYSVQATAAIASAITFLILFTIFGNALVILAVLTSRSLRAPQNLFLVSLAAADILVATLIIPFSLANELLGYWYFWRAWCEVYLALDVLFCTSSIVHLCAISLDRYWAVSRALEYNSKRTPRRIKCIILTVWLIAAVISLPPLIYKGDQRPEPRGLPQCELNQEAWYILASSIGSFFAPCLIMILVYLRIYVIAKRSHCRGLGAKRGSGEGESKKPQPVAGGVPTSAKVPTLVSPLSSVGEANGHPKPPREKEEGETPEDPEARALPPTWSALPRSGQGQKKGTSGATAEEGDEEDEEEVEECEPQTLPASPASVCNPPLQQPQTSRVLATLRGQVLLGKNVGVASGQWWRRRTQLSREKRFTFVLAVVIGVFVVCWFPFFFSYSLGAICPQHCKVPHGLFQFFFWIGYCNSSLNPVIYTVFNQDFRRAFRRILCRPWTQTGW
T2 sequence (P22909 whole entry): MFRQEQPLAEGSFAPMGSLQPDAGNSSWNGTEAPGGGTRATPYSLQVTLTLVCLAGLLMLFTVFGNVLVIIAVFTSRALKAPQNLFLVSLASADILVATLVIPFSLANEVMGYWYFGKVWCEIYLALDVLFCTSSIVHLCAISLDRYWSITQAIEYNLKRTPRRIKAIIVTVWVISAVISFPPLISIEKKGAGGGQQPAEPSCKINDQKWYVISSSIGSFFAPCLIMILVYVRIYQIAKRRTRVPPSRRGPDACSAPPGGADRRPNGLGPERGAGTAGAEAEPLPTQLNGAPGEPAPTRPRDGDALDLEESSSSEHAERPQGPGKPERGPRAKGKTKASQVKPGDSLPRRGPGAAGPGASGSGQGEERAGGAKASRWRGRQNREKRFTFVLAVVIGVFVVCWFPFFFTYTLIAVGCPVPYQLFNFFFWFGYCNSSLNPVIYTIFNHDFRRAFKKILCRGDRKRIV

| Ki | SMILES |
| --- | --- |
| 4.8 µM | OCCCC1Cc2ccc(Br)cc2CN1 (centres undefined) |
| 1 µM | OCC1Cc2ccc(Br)cc2CN1 (centres undefined) |
| 59 µM | O=[N+]([O-])c1ccc2c(c1)CNC(CCCO)C2 (centres undefined) |
| 46 µM | O=[N+]([O-])c1ccc2c(c1)CNC(CCO)C2 (centres undefined) |
| 1.3 µM | OCCC1Cc2ccc(Br)cc2CN1 (centres undefined) |
